# SENP6 inh: inhibitors of human SENP6 protease. 1.8% of 330,000 active. Recombinant SENP6 catalytic domain, aminoluciferin luminescence. inhibition, % at 10 µM;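 active means inhibition above about 50% at the single tested dose, limit read from the data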;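 further: plate controls were DMSO wells with enzyme for no effect and DMSO wells lacking enzyme for full effect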
# Apaf1 inhib: blocks human Apaf-1 apoptosome activity; 0.71% of 330,000 active; inhibition, % at 20 µM; reconstituted apoptosome caspase-3 activity, DEVD-Rh110 fluorescence; O14727; active means inhibition of at least 40% at 20 µM;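 further: plate controls were DMSO wells for no effect and DEVD-CHO caspase inhibitor wells for full effect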
#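 System: Apoptosome proteins | Medium: Hepes pH 7.5 with detergent and BSA | Also added: Cytochrome c trigger plus (Z-DEVD)2-Rh110 caspase-3 substrate | Incubation: 30 min compound preincubation, 50 min activation, room temperature | Detection: Rhodamine 110 fluorescence at Ex 480/Em 540 nm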
# SENP7 inh: SENP7 protease inhibition | recombinant SENP7, Z-RLRGG-aminoluciferin luminescence, 40 min | inhibition, % at 5 µM | 1.5% of 330,000 active | AID 434973;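 active means inhibition above about 50% at the single test dose, limit read from the data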;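 further: plate controls were DMSO with enzyme for no effect and no enzyme buffer wells for full effect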
# SENP8 block-1: SENP8 protease inhibition; Q96LD8; purified SENP8, Z-RLRGG-aminoluciferin cleavage, luminescence; inhibition, % at 10 µM; 1.2% of 330,000 active; AID 2540; in the data active means inhibition above about 50%
# Target sequence (Q96LD8 whole entry, looked up): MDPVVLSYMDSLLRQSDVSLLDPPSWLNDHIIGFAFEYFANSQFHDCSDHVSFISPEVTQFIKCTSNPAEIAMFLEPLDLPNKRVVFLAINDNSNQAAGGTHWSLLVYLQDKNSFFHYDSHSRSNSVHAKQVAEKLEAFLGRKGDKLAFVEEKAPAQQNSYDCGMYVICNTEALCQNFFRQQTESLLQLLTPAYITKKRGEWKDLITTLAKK
# SENP8 block-2: SENP8 (human) protease inhibition. recombinant SENP8, Nedd8 substrate fluorescence. inhibition, % at 20 µM. 0.64% of 360,000 active. AID 602440; in the data active means inhibition mostly above about 40%, no sharp cut-off; inactive means mostly below about 27%
# SENP1 FRET inh: blocks the human SENP1 SUMO protease catalytic domain | AID 624204 | 0.21% of 360,000 active | recombinant SENP1 catalytic domain, CyPet-SUMO1-YPet FRET cleavage | Q9P0U3 | inhibition, % at 10 µM;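 active means inhibition at least 30% at 10 µM, raw YFP signal under a set limit, fluorescence ratio 0.5 to 1.5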;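 further: 0% = enzyme with DMSO and 100% = no enzyme wells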
# Target sequence (Q9P0U3 419-644 limits assumed): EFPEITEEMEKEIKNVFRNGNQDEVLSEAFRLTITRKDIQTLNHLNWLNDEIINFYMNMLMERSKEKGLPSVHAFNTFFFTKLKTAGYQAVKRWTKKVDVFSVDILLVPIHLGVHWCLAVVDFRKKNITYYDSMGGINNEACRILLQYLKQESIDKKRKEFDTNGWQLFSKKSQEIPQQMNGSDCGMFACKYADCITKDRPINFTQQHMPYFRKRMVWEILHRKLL
#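 Material – human SENP1 catalytic domain · Input – SENP1 enzyme, 20 pM final · Compound dosing – single concentration of 10 µM compound, 0.5% DMSO final · Timing – enzyme reaction for 50 min at room temperature, dark · Measured by – FRET fluorescence in CFP and YFP emission channels · Control set – no-enzyme wells low, DMSO-plus-enzyme wells high control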
# SENP8 conf: confirmation of human SENP8 protease inhibitors | shares compounds with SENP7 inh | Recombinant SENP8, Z-RLRGG-aminoluciferin luminescence, 60 min | inhibition, % at 12.5 µM | 40% of 6,200 active | AID 488912;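 active means mean inhibition across replicates above about 50%, limit read from the data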
# SENP6 conf: confirmation of human SENP6 protease inhibitors | AID 488915 | 58% of 6,200 active | recombinant SENP6, Z-RLRGG-aminoluciferin luminescence | shares compounds with SENP7 inh | inhibition, % at 12.5 µM
# SENP7 confirm: human SENP7 inhibition, confirmed; shares compounds with SENP7 inh; recombinant SENP7, Z-RLRGG-aminoluciferin luminescence, 40 min; inhibition, % at 12.5 µM; 69% of 6,200 active; AID 488917
# Casp3 select: caspase-3 inhibition (SENP selectivity assay) | shares compounds with SENP7 inh | purified caspase-3, Z-DEVD-aminoluciferin luminescence, 60 min | inhibition, % at 12.5 µM | 60% of 6,200 active | AID 488918;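 active means mean inhibition above about 50%, limit read from the data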;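 further: plate controls were enzyme with DMSO for no effect and wells without caspase-3 for full effect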
# Target sequence (P42574 28-227 limits assumed): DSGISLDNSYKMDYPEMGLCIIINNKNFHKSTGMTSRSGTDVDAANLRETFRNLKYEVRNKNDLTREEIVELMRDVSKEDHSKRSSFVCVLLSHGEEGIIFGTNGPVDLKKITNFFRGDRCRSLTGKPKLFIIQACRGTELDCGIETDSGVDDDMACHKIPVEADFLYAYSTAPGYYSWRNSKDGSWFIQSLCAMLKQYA
# Luc interf: counter-screen for SENP inhibitors: luminescence interference; shares compounds with SENP7 inh; Pre-incubated SENP8/Z-RLRGG-aminoluciferin, luciferase luminescence interference; inhibition, % at 12.5 µM; 39% of 6,200 active; AID 488919;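 active means mean inhibition above about 50% when retested at one dose, limit read from the data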;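 further: plate controls were DMSO wells with completed reaction for no effect and substrate without enzyme for full effect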
# An asterisk follows results filed as active; i = inactive; nt = no result shown. Hits are enriched below; roughly 2.9% of the tested compounds scored in any of these assays.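 How the source made its calls, unless noted: active means mean inhibition above about 50% in the one-dose retest (limit read from the data); inactive means the rest.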
SMILES,SENP6 inh,Apaf1 inhib,SENP7 inh,SENP8 block-1,SENP8 block-2,SENP1 FRET inh,SENP8 conf,SENP6 conf,SENP7 confirm,Casp3 select,Luc interf
Cc1ccc(C)c(NC(=O)CN(C)C(=O)c2cccc(S(=O)(=O)N3CCCC3)c2)c1,1,-2,-1,8,8,0,nt,nt,nt,nt,nt
COc1cc([N+](=O)[O-])ccc1N/C=C/C(=O)c1cccs1,87*,-7,97*,53*,-34,-24,33,55*,48,48,24
CC1CC(C)CN(C(=O)COC(=O)CNC(=O)C23CC4CC(CC(C4)C2)C3)C1 (centres undefined),1,4,0,-8,-3,3,nt,nt,nt,nt,nt
O=C(Nc1cccc(F)c1)c1ccc2c(c1)OCCO2,89*,2,93*,87*,2,2,-4,88*,99*,90*,89*
COc1cccc(C=Nc2cc(C)cc(C)c2)c1O,-16,4,8,-1,2,8,nt,nt,nt,nt,nt
c1ccc(-c2noc(COc3ccc4c(c3)OCO4)n2)cc1,26,13,34,-21,9,0,nt,nt,nt,nt,nt
O=Nc1c(-c2c(O)[nH]c3cc(Br)ccc23)[nH]c2ccccc12,54*,23,53*,8,20,2,17,36,79*,22,4
COc1ccc(-c2cc3nc(CCl)[nH]c(=O)c3s2)cc1,94*,17,59*,83*,-336,-15,66*,91*,70*,82*,32
O=C(NCc1ccccc1Cl)c1ccc2nc([C@H]3C[C@H](O)[C@@H](CO)O3)[nH]c2c1,nt,nt,nt,nt,4,0,nt,nt,nt,nt,nt
O=C(COC(=O)COc1ccc2ccccc2c1)NC1CCCc2ccccc21 (centres undefined),-30,7,-4,-10,4,2,nt,nt,nt,nt,nt
Oc1ccccc1-c1cc(-c2ccc(F)cc2)n[nH]1,94*,9,94*,89*,5,-1,94*,94*,100*,72*,80*
CC(=O)c1cccc(NC(=O)C2=CN3CCS(=O)(=O)N=C3C=C2)c1,-11,-5,6,-1,-148,2,nt,nt,nt,nt,nt
c1ccc(-c2cn3c4c(sc3n2)CCCC4)cc1,97*,13,-6,96*,15,2,90*,95*,103*,95*,29
Nc1ccc(-c2nc3cc([N+](=O)[O-])ccc3o2)cc1,63*,-7,56*,38,-424,4,11,43,85*,54*,10
Cc1[nH]n(-c2cccc3ccccc23)c(=O)c1/C=N/NC(=O)c1cccc([N+](=O)[O-])c1,15,16,11,3,8,2,nt,nt,nt,nt,nt
O=C(c1ccc2c(Cl)c3c(nc2c1)CCCC3)N1CCN(c2ccc(F)cc2)CC1,-2,35,3,-5,7,1,nt,nt,nt,nt,nt
Cc1occc1C(=O)Nc1ccccc1NC(=O)c1ccoc1C,-6,4,8,4,6,1,nt,nt,nt,nt,nt
O=C1C(=C(c2ccccc2)c2ccccc2)Nc2ccccc21,-29,19,-1,-1,27,9,nt,nt,nt,nt,nt
Oc1ccc(N=Nc2ccc3ccccc3c2)cc1,98*,5,101*,98*,30,2,99*,100*,102*,98*,94*
O=C(/C=C/c1ccco1)N1CCc2ccccc21,93*,14,91*,91*,13,-2,-1,96*,102*,97*,94*
CSc1nc(N)n2nc(-c3ccc(Cl)cc3)cc2n1,94*,-1,98*,89*,3,1,-4,14,9,31,-6
CC1=CN2C(=N)/C(=C/c3ccco3)C(=O)N=C2S1,52*,4,38,14,26,-2,32,28,71*,74*,2
Cc1ccc(NC(=O)CNC(=O)c2ccc3c(c2)OCO3)nc1,3,11,10,-1,4,2,nt,nt,nt,nt,nt
C#CCOCCOCCOCCNc1nc(N2CCN(C(=O)[C@H](CCCN=C(N)N)n3cc(C(N)[C@@H](C)CC)nn3)CC2)nc(N2CCN(C(=O)[C@H](CCC(=O)O)n3cc([C@@H](N)CCCCN)nn3)CC2)n1 (some centres undefined),-25,22,-2,-13,16,4,nt,nt,nt,nt,nt
Cn1cccc1C(=O)C(=O)Nc1ccc(F)c(F)c1,89*,13,83*,80*,8,4,43,39,77*,53*,42
SMILES,SENP6 inh,Apaf1 inhib,SENP7 inh,SENP8 block-1,SENP8 block-2,SENP1 FRET inh,SENP8 conf,SENP6 conf,SENP7 confirm,Casp3 select,Luc interf
Oc1ccccc1/C=C/c1noc(-c2ccccc2O)n1,-6,15,52*,3,-122,1,-5,1,79*,38,5
Nc1ccc(-c2nc3ccccc3[nH]2)cc1,70*,7,65*,48,-414,3,49,47,83*,82*,66*
Cc1cc2nc(-c3cccnc3SCC(=O)NC(C)C)[nH]c2cc1C,90*,-2,87*,82*,-371,-6,86*,85*,98*,88*,9
O=C(Nc1nc2c(s1)CCCC2)c1ccc(Br)o1,91*,-6,88*,86*,-40,-3,90*,91*,99*,91*,87*
O=C(Nc1nnc(CCc2ccccc2)s1)c1ccccc1F,51*,7,40,3,11,-1,36,33,58*,48,6
CC(/C=N/NC(=O)c1ccccc1F)=C\c1ccccc1,58*,8,43,28,2,2,48,41,70*,52*,54*
COc1ccc(NC(=O)c2coc(C)c2)cc1,-4,-3,-3,-14,8,0,nt,nt,nt,nt,nt
O=C(Nc1ccccc1)Nc1ccccc1Br,59*,11,81*,73*,24,3,6,82*,96*,78*,45
CC(=O)Nc1ccc(Nc2nc(C)c([N+](=O)[O-])c(N(C)c3ccccc3)n2)cc1,-22,15,-1,-6,23,0,nt,nt,nt,nt,nt
CCc1nnc(NC(=O)CC(=O)Nc2ccccc2C(=O)O)s1,78*,-4,55*,30,-34,1,68*,63*,89*,88*,71*

# Screening data deposited in PubChem by Sanford-Burnham Center for Chemical Genomics.
